Experimental data as given in ChEMBL document CHEMBL5705890, “Antitumor activity of an allosteric inhibitor of centromere-associated protein-E” (Proc Natl Acad Sci U S A, 2010).

How the values were obtained:
Format in all cases: functional
[1] = Anticancer activity against human TE 381.T cells assessed as cell doubling measured for 72 hrs by DAPI staining based analysis
MV4-11 = assay: Anticancer activity against human MV4-11 cells assessed as cell doubling measured for 72 hrs by DAPI staining based analysis
SCC-9 = assay: Anticancer activity against human SCC-9 cells assessed as cell doubling measured for 72 hrs by DAPI staining based analysis
K562 [2] = assay: Anticancer activity against human K562 cells assessed as cell growth inhibition measured after 72 hrs by DAPI staining based analysis
Hep 3B2 = assay: Anticancer activity against human Hep3B cells assessed as cell doubling measured for 72 hrs by DAPI staining based analysis
SW872 = assay: Anticancer activity against human SW872 cells assessed as cell growth inhibition measured after 72 hrs by DAPI staining based analysis
SW1088 = assay: Anticancer activity against human SW1088 cells assessed as cell doubling measured for 72 hrs by DAPI staining based analysis
CAKI-2 = assay: Anticancer activity against human CAKI-2 cells assessed as cell doubling measured for 72 hrs by DAPI staining based analysis
RL = assay: Anticancer activity against human RL cells assessed as cell growth inhibition measured after 72 hrs by DAPI staining based analysis
CAL-54 = assay: Anticancer activity against human CAL-54 cells assessed as cell doubling measured for 72 hrs by DAPI staining based analysis
Capan-2 = assay: Anticancer activity against human Capan-2 cells assessed as cell growth inhibition measured after 72 hrs by DAPI staining based analysis
Summary of the method: (§1)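 Cells seeded, DAPI-stained DNA content of fixed cells read by imaging 24 h after seeding (T0), and again after a further 72 h exposure to a range of drug concentrations (T72). T72 values were normalized to T0. Curve fits gave the concentration producing 50% growth inhibition relative to T0 and Ymax (GI50).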

U-251 = assay: Anticancer activity against human U-251 cells assessed as cell doubling measured for 72 hrs by DAPI staining based analysis
MX1 [3] = assay: Anticancer activity against human MX1 cells assessed as cell doubling measured for 72 hrs by DAPI staining based analysis
BC-3 = assay: Anticancer activity against human BC-3 cells assessed as cell doubling measured for 72 hrs by DAPI staining based analysis
K562 [4] = assay: Anticancer activity against human K562 cells assessed as cell doubling measured for 72 hrs by DAPI staining based analysis
HCC 2998 = assay: Anticancer activity against human HCC 2998 cells assessed as cell growth inhibition measured after 72 hrs by DAPI staining based analysis; summary of the method: as §1
SK-NEP-1 = assay: Anticancer activity against human SK-NEP-1 cells assessed as cell doubling measured for 72 hrs by DAPI staining based analysis
CAL-27 = assay: Anticancer activity against human CAL-27 cells assessed as cell growth inhibition measured after 72 hrs by DAPI staining based analysis
Summary of the method: (§2)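 Cells were seeded, and DNA content at 24 h after seeding (T0) was read by imaging of fixed, DAPI-stained cells. Cells were then exposed to a range of drug concentrations for a further 72 h (T72) and DNA content was read again. T72 values were normalized to T0, and GI50 was taken from curve fits as the concentration giving 50% growth inhibition relative to T0 and Ymax.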

HuP-T4 = assay: Anticancer activity against human HuP-T4 cells assessed as cell doubling measured for 72 hrs by DAPI staining based analysis
[5] = Anticancer activity against human TE 381.T cells assessed as cell growth inhibition measured after 72 hrs by DAPI staining based analysis
MDA-MB-231 = assay: Antitumor activity against human MDA-MB-231 cells in xenograft model assessed as difference between median time to endpoint time of treated versus control group at 125 mg/kg
[6] = Anticancer activity against human C32TG cells assessed as cell doubling measured for 72 hrs by DAPI staining based analysis
SW1463 = assay: Anticancer activity against human SW1463 cells assessed as cell doubling measured for 72 hrs by DAPI staining based analysis
MIA PaCa-2 = assay: Anticancer activity against human MIA PaCa-2 cells assessed as cell growth inhibition measured after 72 hrs by DAPI staining based analysis
SNB-19 = assay: Anticancer activity against human SNB-19 cells assessed as cell growth inhibition measured after 72 hrs by DAPI staining based analysis
SK-UT-1 = assay: Anticancer activity against human SK-UT-1 cells assessed as cell doubling measured for 72 hrs by DAPI staining based analysis
RKO = assay: Anticancer activity against human RKO cells assessed as cell doubling measured for 72 hrs by DAPI staining based analysis
MX1 [7] = assay: Antitumor activity against human MX1 cells in xenograft model assessed as difference between median time to endpoint time of treated versus control group at 62.5 mg/kg
OVCAR-3 = assay: Anticancer activity against human OVCAR-3 cells assessed as cell growth inhibition measured after 72 hrs by DAPI staining based analysis
AN3-CA = assay: Anticancer activity against human AN3-CA cells assessed as cell doubling measured for 72 hrs by DAPI staining based analysis
HT-29 = assay: Antitumor activity against human HT-29 cells in xenograft model assessed as tumor growth delay at 62.5 mg/kg relative to control
Caov-3 cell line = assay: Anticancer activity against human Caov-3 cells assessed as cell growth inhibition measured after 72 hrs by DAPI staining based analysis; summary of the method: as §1
NCI-H716 = assay: Anticancer activity against human NCI-H716 cells assessed as cell doubling measured for 72 hrs by DAPI staining based analysis
HCC1143 = assay: Anticancer activity against human HCC1143 cells assessed as cell doubling measured for 72 hrs by DAPI staining based analysis
UACC-62 = assay: Anticancer activity against human UACC-62 cells assessed as cell growth inhibition measured after 72 hrs by DAPI staining based analysis
SK-N-FI = assay: Anticancer activity against human SK-N-FI cells assessed as cell doubling measured for 72 hrs by DAPI staining based analysis
C3A = assay: Anticancer activity against human C3A cells assessed as cell growth inhibition measured after 72 hrs by DAPI staining based analysis; summary of the method: as §2
[8] = Anticancer activity against human SW579 cells assessed as cell growth inhibition measured after 72 hrs by DAPI staining based analysis
DoTc2-4510 = assay: Anticancer activity against human DoTc2-4510 cells assessed as cell growth inhibition measured after 72 hrs by DAPI staining based analysis; summary of the method: as §1
A673 = assay: Anticancer activity against human A673 cells assessed as cell doubling measured for 72 hrs by DAPI staining based analysis
SK-MEL-28 = assay: Anticancer activity against human SK-MEL-28 cells assessed as cell growth inhibition measured after 72 hrs by DAPI staining based analysis
HPAF-II = assay: Anticancer activity against human HPAF-II cells assessed as cell doubling measured for 72 hrs by DAPI staining based analysis
HCT-116 = assay: Anticancer activity against human HCT-116 cells assessed as cell growth inhibition measured after 72 hrs by DAPI staining based analysis

CC(C)Oc1ccc(C(=O)N[C@H](CNC(=O)CN(C)C)Cc2ccc(-c3cn4cccc([C@H](C)O)c4n3)cc2)cc1Cl [GSK-923295A]
Activity [1]: 1.92 | Activity (MV4-11): 1.79 | Activity (SCC-9): 1.95 | GI50 (K562 [2]): 25 nM | Activity (Hep 3B2): 2.37 | GI50 (SW872): 37 nM | Activity (SW1088): 2.55 | Activity (CAKI-2): 1.63 | GI50 (RL): 37 nM | Activity (CAL-54): 1.05 | GI50 (Capan-2): 119 nM | Activity (U-251): 3.04 | Activity (MX1 [3]): 2.99 | Activity (BC-3): 2.65 | Activity (K562 [4]): 3.52 | GI50 (HCC 2998): 29 nM | Activity (SK-NEP-1): 1.74 | GI50 (CAL-27): 47 nM | Activity (HuP-T4): 1.09 | GI50 [5]: 27 nM | Time (MDA-MB-231): 47.1 days | Activity [6]: 1.21 | Activity (SW1463): 1.22 | GI50 (MIA PaCa-2): 23 nM | GI50 (SNB-19): 28 nM | Activity (SK-UT-1): 2.88 | Activity (RKO): 4.17 | Time (MX1 [7]): 1.4 days | GI50 (OVCAR-3): 42 nM | Activity (AN3-CA): 1.74 | Activity (HT-29): 6% | GI50 (Caov-3 cell line): 33 nM | Activity (NCI-H716): 1.41 | Activity (HCC1143): 1.89 | GI50 (UACC-62): 25 nM | Activity (SK-N-FI): 1.24 | GI50 (C3A): 54 nM | GI50 [8]: 26 nM | GI50 (DoTc2-4510): 33 nM | Activity (A673): 2 | GI50 (SK-MEL-28): 31 nM | Activity (HPAF-II): 2.42 | GI50 (HCT-116): 31 nM
